What was measured:
Type in all cases: functional
Escherichia coli [1] = assay: Maximum NaCl molar concentration that showed 50% bacterial growth in Escherichia coli 31 at MM+0.1 mmol Choline
Summary of the method: (§1)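 Single colony from MacConkey agar subcultured overnight in minimal medium at 37 °C. Inoculum: 1:200 dilution of 0.5 McFarland standard (~5 × 10^5 cfu/mL final) into minimal medium with NaCl 0.1–1 M in 0.1 M steps. Test compound 0.1 mM, alone or with GB or Chol 0.1 mM. OD600 read at 48 h. Endpoint is highest NaCl giving ≥50% growth versus full-growth tubes. Mean of three ±SD.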

Escherichia coli [2] = assay: Maximum NaCl molar concentration that showed 50% bacterial growth in Escherichia coli K10 at MM+0.1 mmol GB (Glycine Betaine); summary of the method: as §1
Escherichia coli [3] = assay: Maximum NaCl molar concentration that showed 50% bacterial growth in Escherichia coli K10 at minimum media (MM); summary of the method: as §1
Escherichia coli [4] = assay: Maximum NaCl molar concentration that showed 50% bacterial growth in Escherichia coli K10 at MM+0.1 mmol Choline; summary of the method: as §1
Escherichia coli [5] = assay: Maximum NaCl molar concentration that showed 50% bacterial growth in Escherichia coli ATCC 25922 at MM+0.1 mmol Choline; summary of the method: as §1
Escherichia coli [6] = assay: Maximum NaCl molar concentration that showed 50% bacterial growth in Escherichia coli ATCC 25922 at minimum media (MM); summary of the method: as §1
Escherichia coli [7] = assay: Maximum NaCl molar concentration that showed 50% bacterial growth in Escherichia coli 31 at MM+0.1 mmol GB (Glycine Betaine); summary of the method: as §1
Escherichia coli [8] = assay: Maximum NaCl molar concentration that showed 50% bacterial growth in Escherichia coli 31 at minimum media (MM); summary of the method: as §1
Escherichia coli [9] = assay: Maximum NaCl molar concentration that showed 50% bacterial growth in Escherichia coli ATCC 25922 at MM+0.1 mmol GB (Glycine Betaine); summary of the method: as §1

Structure (SMILES) | Max salt tolerance (Escherichia coli [1]) | Max salt tolerance (Escherichia coli [2]) | Max salt tolerance (Escherichia coli [3]) | Max salt tolerance (Escherichia coli [4]) | Max salt tolerance (Escherichia coli [5]) | Max salt tolerance (Escherichia coli [6]) | Max salt tolerance (Escherichia coli [7]) | Max salt tolerance (Escherichia coli [8]) | Max salt tolerance (Escherichia coli [9])
C[N+](C)(C)CC(=O)Nc1ccc(S(=O)(=O)NC(=O)C[N+](C)(C)C)cc1.[Cl-].[Cl-] | 0.9 | 0.9 | 0.56 | 0.86 | 0.8 | 0.5 | 0.9 | 0.73 | 0.83
C[N+]1(CS(=O)(=O)[O-])CCCCC1 | 0.88 | 0.9 | 0.35 | 0.5 | 0.2 | 0.13 | 0.93 | 0.43 | 0.86
C[N+](C)(C)CC(=O)[N-]S(=O)(=O)c1ccccc1 | 0.9 | 0.9 | 0.56 | 0.86 | 0.8 | 0.5 | 0.9 | 0.73 | 0.83
C[N+](C)(C)CC(=O)[N-]S(=O)(=O)c1ccc(NC(=O)CCl)cc1 | 0.8 | 0.86 | 0.3 | 0.8 | 0.8 | 0.1 | 0.9 | 0.63 | 0.86
C[N+](C)(C)CC(=O)Nc1ccc(S(N)(=O)=O)cc1.[Cl-] | 0.9 | 0.9 | 0.56 | 0.86 | 0.8 | 0.5 | 0.9 | 0.73 | 0.83
C[N+]1(CS(=O)(=O)[O-])CCCC1 | 0.86 | 0.97 | 0.5 | 0.6 | 0.2 | 0.13 | 0.93 | 0.7 | 0.87
C[N+](C)(C)CC(=O)[N-]S(=O)(=O)c1ccc(NC(=O)CI)cc1 | 0.8 | 0.86 | 0.3 | 0.8 | 0.8 | 0.1 | 0.9 | 0.63 | 0.86
CCC(=O)Nc1ccc(S(=O)(=O)[N-]C(=O)C[N+](C)(C)C)cc1 | 0.8 | 0.9 | 0.57 | 0.83 | 0.8 | 0.4 | 0.9 | 0.7 | 0.86
C[N+](C)(C)CS(=O)(=O)[O-] | 0.9 | 0.93 | 0.83 | 0.9 | 0.33 | 0.27 | 0.9 | 0.83 | 0.86
C[N+]1(CS(=O)(=O)[O-])CCOCC1 | 0.9 | 0.97 | 0.63 | 0.87 | 0.23 | 0.2 | 0.97 | 0.77 | 0.83
CC(=O)Nc1ccc(S(=O)(=O)[N-]C(=O)C[N+](C)(C)C)cc1 | 0.8 | 0.9 | 0.57 | 0.83 | 0.8 | 0.4 | 0.9 | 0.7 | 0.86
Br.C[N+](C)(C)CC(=O)[N-]S(=O)(=O)c1ccc(NC(=O)CBr)cc1 | 0.8 | 0.86 | 0.3 | 0.8 | 0.8 | 0.1 | 0.9 | 0.63 | 0.86
C[N+](C)(C)CC(=O)NS(=O)(=O)c1ccc(N)cc1.[Cl-] | 0.9 | 0.9 | 0.56 | 0.86 | 0.8 | 0.5 | 0.9 | 0.73 | 0.83
C[N+](C)(C)CP(=O)([O-])O [HYDROGEN (TRIMETHYLAMMONIO)METHYLPHOSPHONATE] | 0.83 | 0.87 | 0.4 | 0.77 | 0.77 | 0.33 | 0.9 | 0.6 | 0.8
